# Data reported in ChEMBL document CHEMBL1144286, “Parallel synthesis of pteridine derivatives as potent inhibitors for hepatitis C virus NS5B RNA-dependent RNA polymerase” (Bioorg Med Chem Lett, 2005).
# Molecular target: RNA-directed RNA polymerase (Hepacivirus hominis, UniProt O39930)
# Assay: Inhibitory concentration against RNA dependent RNA polymerase Nonstructural protein 5B of hepatitis C virus
# Summary of the method: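 Run per an earlier published HCV NS5B RdRp procedure. Compounds were dissolved in DMSO and then transferred into assay buffer. Each was tested in duplicate, and IC50 was taken as the concentration giving 50% inhibition of polymerase activity.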
# Sequence of RNA-directed RNA polymerase (O39930 whole entry): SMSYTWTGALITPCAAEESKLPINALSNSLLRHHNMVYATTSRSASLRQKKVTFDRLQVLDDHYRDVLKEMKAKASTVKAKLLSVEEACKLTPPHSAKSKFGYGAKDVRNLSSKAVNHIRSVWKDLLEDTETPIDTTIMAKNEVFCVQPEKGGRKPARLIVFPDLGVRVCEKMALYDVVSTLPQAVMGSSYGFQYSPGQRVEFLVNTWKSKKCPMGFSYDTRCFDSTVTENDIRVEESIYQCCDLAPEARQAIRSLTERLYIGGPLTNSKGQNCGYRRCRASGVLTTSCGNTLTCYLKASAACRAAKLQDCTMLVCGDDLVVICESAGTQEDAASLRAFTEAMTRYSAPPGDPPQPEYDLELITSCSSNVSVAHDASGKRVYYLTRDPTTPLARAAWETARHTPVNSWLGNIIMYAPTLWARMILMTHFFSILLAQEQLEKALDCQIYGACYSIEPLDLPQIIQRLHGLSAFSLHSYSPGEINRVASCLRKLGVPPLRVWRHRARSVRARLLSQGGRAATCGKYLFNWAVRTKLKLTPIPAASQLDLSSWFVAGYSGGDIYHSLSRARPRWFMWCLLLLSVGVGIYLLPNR
row,IC50 [µM],Compound
1,26,Fc1ccc(CCNc2ncnc3nc(-c4ccc(F)cc4)c(-c4ccc(F)cc4)nc23)cc1
2,58,Oc1ncnc2nc(-c3ccco3)c(-c3ccco3)nc12
3,51,COC(=O)C1CCCN1c1ncnc2nc(-c3ccc(F)cc3)c(-c3ccc(F)cc3)nc12 (configuration not stated)
4,68,Fc1ccc(-c2nc3ncnc(N4CCCCC4)c3nc2-c2ccc(F)cc2)cc1
5,73,CCCCOCCCNc1ncnc2nc(-c3ccc(F)cc3)c(-c3ccc(F)cc3)nc12
6,30,O=[N+]([O-])c1ccc(-c2nc3ncnc(O)c3nc2-c2ccccc2)cc1
7,0.5,Oc1ncnc2nc(-c3ccc(F)cc3)c(-c3ccc(F)cc3)nc12
8,2.9,Fc1ccc(-c2nc3ncnc(NCc4ccco4)c3nc2-c2ccc(F)cc2)cc1
9,10,CCCCC(CC)CNc1ncnc2nc(-c3ccc(F)cc3)c(-c3ccc(F)cc3)nc12 (configuration not stated)
10,2.1,Fc1ccc(-c2nc3ncnc(NC4CCC4)c3nc2-c2ccc(F)cc2)cc1
11,1.3,CC1CCC(Nc2ncnc3nc(-c4ccc(F)cc4)c(-c4ccc(F)cc4)nc23)CC1 (configuration not stated)
12,3.2,Fc1ccc(-c2nc3ncnc(NC4CCCCCC4)c3nc2-c2ccc(F)cc2)cc1
13,2.9,CCNc1ncnc2nc(-c3ccc(F)cc3)c(-c3ccc(F)cc3)nc12
14,87,CCCCOCCCNc1ncnc2nc(-c3ccccc3)c(-c3ccccc3)nc12
15,15,Oc1ncnc2nc(-c3ccccc3)c(-c3ccccc3)nc12
16,30,O=c1[nH]cnc2nc(-c3ccc(Br)cc3)c(-c3ccc(Br)cc3)nc12
17,16,CCNc1ncnc2nc(-c3ccccc3)c(-c3ccccc3)nc12
18,13,Fc1ccc(-c2nc3ncnc(NCCc4ccccc4)c3nc2-c2ccc(F)cc2)cc1
19,6,CCCC(C)Nc1ncnc2nc(-c3ccccc3)c(-c3ccccc3)nc12 (configuration not stated)
20,9.6,Cc1ccc(CNc2ncnc3nc(-c4ccc(F)cc4)c(-c4ccc(F)cc4)nc23)cc1
21,21,CN(C)c1ncnc2nc(-c3ccc(F)cc3)c(-c3ccc(F)cc3)nc12
22,29,c1ccc(-c2nc3ncnc(NC4CCCCCC4)c3nc2-c2ccccc2)cc1
23,1.5,CCCC(C)Nc1ncnc2nc(-c3ccc(F)cc3)c(-c3ccc(F)cc3)nc12 (configuration not stated)
24,23,O=c1[nH]cnc2nc(-c3ccccc3)c(-c3ccc([N+](=O)[O-])cc3)nc12
25,80,COc1ccccc1CCNc1ncnc2nc(-c3ccc(F)cc3)c(-c3ccc(F)cc3)nc12

row,Compound,IC50 [µM]
1,COc1cccc(-c2nc3ncnc(O)c3nc2-c2cccc(OC)c2)c1,> 100
2,Oc1ncnc2nc(-c3ccccn3)c(-c3ccccn3)nc12,> 100
3,Cc1ccc(-c2nc3ncnc(O)c3nc2-c2ccc(C)cc2)cc1,> 100
4,Cc1ccc(CNc2ncnc3nc(-c4ccccc4)c(-c4ccccc4)nc23)cc1,> 100
5,Fc1ccc(CCNc2ncnc3nc(-c4ccccc4)c(-c4ccccc4)nc23)cc1,> 100
6,O=c1[nH]cnc2nc(-c3ccccc3Cl)c(-c3ccccc3Cl)nc12,> 100
7,COc1ccc(-c2nc3ncnc(O)c3nc2-c2ccc(OC)cc2)cc1,> 100
8,CCCCCCNc1ncnc2nc(-c3ccccc3)c(-c3ccccc3)nc12,> 100
9,O=c1[nH]cnc2nc3c(nc12)C1CCCCC31 (configuration not stated),> 100
10,O=c1[nH]cnc2nc3c4ccccc4c4ccccc4c3nc12,> 100
11,c1ccc(-c2nc3ncnc(N4CCCCC4)c3nc2-c2ccccc2)cc1,> 100
12,CCCCCCNc1ncnc2nc(-c3ccc(F)cc3)c(-c3ccc(F)cc3)nc12,> 100
